The text below walks through data of ChEMBL document CHEMBL1671867, “Novel polymyxin derivatives carrying only three positive charges are effective antibacterial agents” (Antimicrob Agents Chemother, 2008).

pIC50: −log10 of the molar value. Bridge positions count the residues as written; N and C are the ends. Square brackets hold non-standard residues; d marks the D form. Peptide text beside a SMILES is read from it. * marks the point of attachment. Octanoyl = CCCCCCCC(=O)*; Dab = NCC[C@H](N)C(=O)O; Abu = CC[C@H](N)C(=O)O

The nature of assay [1]: Inhibition of [3H]gentamicin binding to brush border membrane of renal cortex. In outline:
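Brush border membrane vesicles prepared from male albino rat renal cortex by Mg2+-EGTA precipitation. Incubated with 20 μM [3H]gentamicin in 10 mM HEPES pH 7.5 with 300 mM mannitol, with or without compound, 60 min at 4°C. Then filtered, washed, and bound radioactivity counted by scintillation. IC50 fitted with the Hill equation.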

Assay [2] relates to Escherichia coli. In words: Antibacterial activity against Escherichia coli IH3080 assessed as growth inhibition at 10 ug after 18 hrs by […]. It is filed as functional.
In assay [3] the test system is Escherichia coli. Put plainly: Antibacterial activity against Escherichia coli IH3080 assessed as growth inhibition at 10 ug after 18 hrs by […] in presence of 1 ug/ml rifampin. It is filed as functional.

The compound GENTAMICIN gave a negative-log IC50 (pIC50) in assay [1] of 4.04. Turning to `CCCCCCCC(=O)N[C@H](C(=O)N[C@H](C)C(=O)N[C@H]1CCNC(=O)[C@H]([C@@H](C)O)NC(=O)[C@H](CCN)NC(=O)[C@H](CCN)NC(=O)[C@H]([C@@H](C)O)NC(=O)[C@H](Cc2ccccc2)NC(=O)[C@H](CCN)NC1=O)[C@@H](C)O`, the “inhibition zone (IZ)” value in the assay with Escherichia coli [2] is recorded as 60 mm2; with Escherichia coli [3], 230 mm2. The corresponding values for `CCCCCCCC(=O)N[C@H](C(=O)N[C@@H](CCN)C(=O)N[C@H]1CCNC(=O)[C@H]([C@@H](C)O)NC(=O)[C@H](CC)NC(=O)[C@H](CCN)NC(=O)[C@H](CC(C)C)NC(=O)[C@@H](Cc2ccccc2)NC(=O)[C@H](CCN)NC1=O)[C@@H](C)O` (Octanoyl-T[Dab][Dab][Dab][dF]L[Dab][Abu]T; lactam 3-C) are 0 mm2 and 170 mm2.

For the compound `CCCCCCCC(=O)N[C@H](C(=O)N[C@H](CO)C(=O)N[C@H]1CCNC(=O)[C@H]([C@@H](C)O)NC(=O)[C@H](CCN)NC(=O)[C@H](CCN)NC(=O)[C@H]([C@@H](C)O)NC(=O)[C@H](Cc2ccccc2)NC(=O)[C@H](CCN)NC1=O)[C@@H](C)O`, the “inhibition zone (IZ)” value is recorded as 172 mm2 with Escherichia coli [2] and 190 mm2 with Escherichia coli [3]. Turning to `CCCCCCCC(=O)N[C@@H](C)C(=O)N[C@H](C(=O)N[C@H](CO)C(=O)N[C@H]1CCNC(=O)[C@H]([C@@H](C)O)NC(=O)[C@H](CCN)NC(=O)[C@H](CCN)NC(=O)[C@H](CC(C)C)NC(=O)[C@H](Cc2ccccc2)NC(=O)[C@H](CCN)NC1=O)[C@@H](C)O`, the “inhibition zone (IZ)” value with Escherichia coli [2] was found to be 160 mm2; in the assay with Escherichia coli [3] it was 200 mm2. For the compound `CCCCCCCC(=O)N[C@H](C(=O)N[C@@H](CC)C(=O)N[C@H]1CCNC(=O)[C@H](CC(C)C)NC(=O)[C@H](CCN)NC(=O)[C@H](CCN)NC(=O)[C@H](CC(C)C)NC(=O)[C@@H](Cc2ccccc2)NC(=O)[C@H](CCN)NC1=O)[C@@H](C)O` (Octanoyl-T[Abu][Dab][Dab][dF]L[Dab][Dab]L; lactam 3-C), the “inhibition zone (IZ)” value with Escherichia coli [2] was determined as 50 mm2; in the assay on Escherichia coli [3] it was 180 mm2. Turning to `CCCCCCCC(=O)N[C@H](C(=O)N[C@@H](CO)C(=O)N[C@H]1CCNC(=O)[C@H]([C@@H](C)O)NC(=O)[C@H](CCN)NC(=O)[C@H](CCN)NC(=O)[C@H](CC(C)C)NC(=O)[C@H](Cc2ccccc2)NC(=O)[C@H](CCN)NC1=O)[C@@H](C)O`, the “inhibition zone (IZ)” value is listed as 80 mm2 in the assay on Escherichia coli [2] and 230 mm2 with Escherichia coli [3].
